According to the array DNA melting data of Ke et al. (doi:10.1101/2024.01.08.574731):

Legend:
[1] = melting temperature; fluorescence melt of hairpins on a sequencing array, two-state fit, raised by 9.35 °C to match UV melts; settings: sodium 0.088 M
In short: (§1)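 Melting temperature and folding enthalpy were derived from bootstrapped two-state fits. The fitted temperatures were raised by 9.35 °C to agree with UV melts, and four replicates were combined by inverse variance. The underlying data were Cy3 fluorescence images of library hairpins, with annealed Cy3 and quencher oligos, on a sequenced MiSeq flow cell in 50 mM Na-HEPES pH 8.0, 25 mM NaCl, taken in 2.5 °C steps up to 60 °C, normalised to pre-quench Cy3 and to control constructs.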

[2] = folding enthalpy; higher = less favourable; fluorescence melt of hairpins on a sequencing array, two-state fit; settings: sodium 0.088 M
In short: as §1

Sequence | Tm [1] | folding enthalpy [2]
GTCCGGGGAAACCCGAAC ((.((((....)))).)) | 44.2 °C | -18.5 kcal/mol
GCCTTCGAAAGAATGGC ((((((....))).))) | 49 °C | -27.2 kcal/mol
GATCATTCACATGATC ((((((....)))))) | 46.6 °C | -39.8 kcal/mol
GCCGACGAAAGTCTGGC ((((((....))).))) | 58.2 °C | -34.6 kcal/mol
GTGGGAACGAAAGTTCAC (((..(((....)))))) | 54.9 °C | -34.3 kcal/mol
GGTGACGGAAACACCACC ((((..(....)..)))) | 34.5 °C | -20 kcal/mol
GTGAACCGAAAGGTGCAC (((.(((....))).))) | 60.7 °C | -39.6 kcal/mol
GACTGTGGAAACGTAGTC ((((..(....)..)))) | 34.8 °C | -17.5 kcal/mol
GGGGTCGAAAGACAACCC ((((((....)))..))) | 48.8 °C | -21.2 kcal/mol
GATCGACTCATCGATC ((((((....)))))) | 51.8 °C | -41.7 kcal/mol
GTACGTCGAAAGACATAC (((.(((....))).))) | 38.4 °C | -20.1 kcal/mol
GTTACCGAAAGGTCTAAC ((((((....)))..))) | 29.2 °C | -9.14 kcal/mol
GCTATCGAAAGATAAGC ((((((....))).))) | 45 °C | -26.7 kcal/mol
GATTGCGAAAGCAAATC ((((((....))).))) | 50.2 °C | -15.9 kcal/mol
CGTCTACGGAAACGTACG (((..(((....)))))) | 31.5 °C | -11.6 kcal/mol
GCCGTGCGAAAGCATAGC ((..(((....)))..)) | 43.3 °C | -13.6 kcal/mol
GCGAGCACTCGC ((((....)))) | 56.8 °C | -26.4 kcal/mol
GTAGTTGGAAACAACCAC ((.((((....)))).)) | 32.6 °C | -18.7 kcal/mol
GGGTGAGGAAACCCACCC (((((.(....).))))) | 51.7 °C | -50.9 kcal/mol
GATCTTGAACAAGATC ((((((....)))))) | 49.2 °C | -34.8 kcal/mol
GGGCGAGGAAACTCACCC (((.(((....))).))) | 49.6 °C | -41 kcal/mol
GATCGGGGAACCGATC ((((((....)))))) | 65.3 °C | -34.1 kcal/mol
GGAGGCGAAAGCCTTTCC ((((((....)))..))) | 32.4 °C | -10.3 kcal/mol

Sequence | Tm [1] | folding enthalpy [2]
GATCCTCGCTAGGATC ((((((....)))))) | 51.2 °C | -35.6 kcal/mol
GATTTGGGAAACCAAGTC ((.((((....)))).)) | 38.8 °C | -28.7 kcal/mol
GCGAGTTATCGC ((((....)))) | 57.6 °C | -24 kcal/mol
GATCCGCCAGCGGATC ((((((....)))))) | 65.2 °C | -44.9 kcal/mol
GCTTTTTCGAAAGAAAGC (((..(((....)))))) | 34.4 °C | -17.7 kcal/mol
GGAGCTGGAAACGGTTCC (((.(.(....).).))) | 37.6 °C | -17.5 kcal/mol
GTTCTCCGAAAGGAAAAC (((.(((....))).))) | 35.5 °C | -25.2 kcal/mol
GGTCACGAAAGTGCGACC ((((((....)))..))) | 40.8 °C | -17.7 kcal/mol
CGCGCGGAAACGCATGCG ((((((....)))..))) | 52.9 °C | -32.8 kcal/mol
GGTGTACGAAAGTATACC (((.(((....))).))) | 53.3 °C | -47.6 kcal/mol
GCATAGCGAAAGCTCTGC (((.(((....))).))) | 49.4 °C | -45.2 kcal/mol
GATCCTGAATAGGATC ((((((....)))))) | 59 °C | -39.2 kcal/mol
GATCAGGCGACTGATC ((((((....)))))) | 56.4 °C | -36.8 kcal/mol
GTTTGTGGAAACACAGAC ((.((((....)))).)) | 43.9 °C | -23.6 kcal/mol
GGAGTCGAAAGACACTCC ((((((....)))..))) | 37.5 °C | -16 kcal/mol
GTGTACGGAAACGTATAC ((.((((....)))).)) | 46.6 °C | -29.1 kcal/mol
GCACAGGAAACTGTGC ((((((....)))))) | 67 °C | -36.1 kcal/mol
GCTCTCGAAAGAGAAGC ((((((....))).))) | 49.8 °C | -22 kcal/mol
GGCGATGGAAACGTCGCC (((((.(....).))))) | 64.6 °C | -48.7 kcal/mol
GAAAACGAAAGTTTTTTC ((((((....)))..))) | 38.9 °C | -20.7 kcal/mol
GAGCGCGAAAGCGTACTC ((((((....)))..))) | 44.4 °C | -12.1 kcal/mol
GATTTCACGAAAGTGATC (((..(((....)))))) | 23.4 °C | -9.78 kcal/mol
GTATGCGAAAGCAAGTAC ((((((....)))..))) | 26.1 °C | -8.53 kcal/mol

Sequence | Tm [1] | folding enthalpy [2]
TGTTTGAAAAAACA (((((....))))) | 29.3 °C | -8.4 kcal/mol
GCGTTGTACGC ((((...)))) | 65.8 °C | -19 kcal/mol
GCTTCATCGAAAGATAGC (((..(((....)))))) | 28.3 °C | -13 kcal/mol
GATCTACGGTTAGATC ((((((....)))))) | 37.8 °C | -30.3 kcal/mol
GATCACATGGTGATC ((((((...)))))) | 61.1 °C | -37 kcal/mol
GTTGCTGGAAACGGCAAC (((((.(....).))))) | 55.2 °C | -43.6 kcal/mol
GGCTGCGGAAACGTAGCC ((((.((....)).)))) | 61 °C | -50.1 kcal/mol
GATGTCGGAAACGGCATC ((((.((....)).)))) | 54.4 °C | -46.5 kcal/mol
GATCCAGGTTGGATC ((((((...)))))) | 50.7 °C | -41.9 kcal/mol
GGGCGGCGAAAGCCTCCC (((.(((....))).))) | 61.2 °C | -21.9 kcal/mol
GCGCTGCGAAAGCTGTGC ((.(.((....)).).)) | 59.5 °C | -34.4 kcal/mol
GATCCGCGAAAGCGTATC (((.(((....))).))) | 43.4 °C | -18.4 kcal/mol
GGCCTTCGAAAGAACGCC (((.(((....))).))) | 44.4 °C | -30.7 kcal/mol
GCGCGTGGAAACGTGCGC ((((..(....)..)))) | 64.7 °C | -40.5 kcal/mol
GTCATACGAAAGTAAGAC (((.(((....))).))) | 43.5 °C | -25.6 kcal/mol
GCAGCAACGAAAGTTTGC (((..(((....)))))) | 35.8 °C | -17.1 kcal/mol
GATCAGTCGTCTGATC ((((((....)))))) | 52.3 °C | -36.5 kcal/mol
GCCCACGAAAGTGGTGGC ((((((....)))..))) | 55.4 °C | -13.8 kcal/mol
GGGTCCGGAAACAGACCC (((((.(....).))))) | 49.5 °C | -44.5 kcal/mol
GATTCCGAAAGGAGTATC ((((((....)))..))) | 27.1 °C | -15.7 kcal/mol
GTCGGTGGAAACACCAAC ((.((((....)))).)) | 39.4 °C | -18.1 kcal/mol
GATCAAACCATTGATC ((((((....)))))) | 42.1 °C | -31.2 kcal/mol
GAGTATGGAAACATACTC (((((((....))))))) | 54.4 °C | -37.6 kcal/mol

Sequence | Tm [1] | folding enthalpy [2]
GAAGACGAAAGTCTCTTC ((((((....)))..))) | 51.6 °C | -23.9 kcal/mol
GACCCAGGAAACTAGGTC ((((.((....)).)))) | 36 °C | -26.7 kcal/mol
GGTTTCGGAAACAAAACC (((((.(....).))))) | 36.6 °C | -22.7 kcal/mol
GAATTGCGAAAGCATTTC (((.(((....))).))) | 44.8 °C | -21.7 kcal/mol
GTCCTCGAAAGAGCCGAC ((((((....)))..))) | 26.7 °C | -12.4 kcal/mol
GGCGTCCCGAAAGGGGCC (((..(((....)))))) | 50.4 °C | -14.3 kcal/mol
GCGAGGTATCGC ((((....)))) | 55.6 °C | -21.6 kcal/mol
GGGTGGAAACACCC (((((....))))) | 63.5 °C | -28.2 kcal/mol
GATCACGGAAACGTGGTC ((.((((....)))).)) | 53.8 °C | -38.7 kcal/mol
GCAGGGCGAAAGCCGAGC ((..(((....)))..)) | 50.1 °C | -14.9 kcal/mol
GATCAGGACTCTGATC ((((((....)))))) | 55.6 °C | -40.6 kcal/mol
GAGGGAGGAAACTCCCTC (((((((....))))))) | 62.9 °C | -41.1 kcal/mol
GGGTACGGAAACGCACCC ((((.((....)).)))) | 52.3 °C | -49.4 kcal/mol
GGCGCCGAAAGGCTAGCC ((((((....)))..))) | 61.7 °C | -21.6 kcal/mol
GCCTGGGGAAACCCAAGC ((.((((....)))).)) | 42.7 °C | -21.5 kcal/mol
GGAGTGCGAAAGCATTCC (((.(((....))).))) | 58.1 °C | -30.4 kcal/mol
GTCGCTCCGAAAGGAGAC (((..(((....)))))) | 34.9 °C | -10.5 kcal/mol
GATCATCGGAATGATC ((((((....)))))) | 45.8 °C | -38.9 kcal/mol
GATCGTTAGCACGATC ((((((....)))))) | 51.4 °C | -32.3 kcal/mol
GCCCTGCGAAAGCAGAGC ((.((((....)))).)) | 60.4 °C | -18.8 kcal/mol
GGCGAAGGAAACCTCGCC (((((.(....).))))) | 55.3 °C | -46.7 kcal/mol
GATCATTCTGATGATC ((((((....)))))) | 49.5 °C | -39.7 kcal/mol
GAGTAGCGAAAGCTTCTC (((.(((....))).))) | 47.2 °C | -26.4 kcal/mol
